ChEMBL document CHEMBL1143195, “Novel sulfonanilide analogs decrease aromatase activity in breast cancer cells: synthesis, biological evaluation, and ligand-based pharmacophore identification” (J Med Chem, 2008)
Activity calls are given as the source filed them. No cut-off for these calls is given here.

Biological target: T1, Aromatase (Homo sapiens, UniProt P11511)
T1 sequence (P11511 whole entry): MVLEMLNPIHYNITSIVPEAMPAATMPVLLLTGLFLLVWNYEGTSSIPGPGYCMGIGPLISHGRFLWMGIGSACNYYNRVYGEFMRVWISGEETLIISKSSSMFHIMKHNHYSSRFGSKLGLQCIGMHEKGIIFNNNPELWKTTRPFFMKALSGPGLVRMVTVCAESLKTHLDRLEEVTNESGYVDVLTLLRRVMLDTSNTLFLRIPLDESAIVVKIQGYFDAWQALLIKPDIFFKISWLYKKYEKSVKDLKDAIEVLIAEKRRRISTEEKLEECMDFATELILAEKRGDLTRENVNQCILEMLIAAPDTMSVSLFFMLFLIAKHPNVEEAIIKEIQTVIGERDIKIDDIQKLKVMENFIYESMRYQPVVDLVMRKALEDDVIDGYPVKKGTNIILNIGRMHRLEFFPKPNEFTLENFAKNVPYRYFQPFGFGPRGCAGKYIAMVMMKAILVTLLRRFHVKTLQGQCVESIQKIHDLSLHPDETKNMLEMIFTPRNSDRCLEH
Test: Inhibition of aromatase in human SKBR3 cells by tritiated water release assay
Type: cell-based
Details: sk-br-3
How it was run: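 Subconfluent SK-BR-3 cells were switched to defined DMEM/F12 (human albumin, transferrin, insulin) and treated 24 h at five concentrations in triplicate (0.1% DMSO vehicle). They were then incubated 3 h with 100 nM [1β-3H]-androstenedione. TCA-precipitated medium was chloroform-extracted and charcoal-treated, and 3H2O counted as pmol/h/10^6 cells, normalized by DNA assay. IC50 was taken from sigmoidal dose–response fits.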

IC50 [nM] | SMILES
2670 | CCCCCCOc1cc([N+](=O)[O-])ccc1NS(C)(=O)=O
2680 | CN(c1ccc([N+](=O)[O-])cc1OCc1ccc2ccccc2c1)S(C)(=O)=O
810 | CN(c1ccc([N+](=O)[O-])cc1OCc1ccccc1)S(C)(=O)=O
250 | CN(c1ccc(NC(=O)C2CCCCC2)cc1OCc1ccccc1)S(C)(=O)=O
2170 | CS(=O)(=O)Nc1ccc([N+](=O)[O-])cc1OCc1ccc2ccccc2c1
910 | CCCCCCCCCOc1cc([N+](=O)[O-])ccc1NS(C)(=O)=O
2140 | CS(=O)(=O)Nc1ccc([N+](=O)[O-])cc1OCc1ccccc1
2330 | Cc1ccc(COc2cc([N+](=O)[O-])ccc2N(C)S(C)(=O)=O)cc1
7450 | CC(C)c1ccc(COc2cc([N+](=O)[O-])ccc2NS(C)(=O)=O)cc1
1100 | CN(c1ccc(N)cc1OCc1ccccc1)S(C)(=O)=O
850 | CS(=O)(=O)Nc1ccc([N+](=O)[O-])cc1OCc1ccc(-c2ccccc2)cc1
470 | CN(c1ccc([N+](=O)[O-])cc1OC1CCCCC1)S(C)(=O)=O
1750 | Cc1ccc(COc2cc([N+](=O)[O-])ccc2NS(C)(=O)=O)cc1
580 | CS(=O)(=O)Nc1ccc([N+](=O)[O-])cc1OCc1ccc(F)cc1
960 | CN(c1ccc([N+](=O)[O-])cc1OCC1CCCCC1)S(C)(=O)=O
290 | CS(=O)(=O)Nc1ccc([N+](=O)[O-])cc1OCc1ccc(Cl)cc1
1780 | CN(c1ccc([N+](=O)[O-])cc1OCc1ccc(F)cc1)S(C)(=O)=O
5850 | CS(=O)(=O)Nc1ccc([N+](=O)[O-])cc1OCc1ccc(Br)cc1
230 | CS(=O)(=O)Nc1ccc([N+](=O)[O-])cc1OCCc1ccccc1
680 | CS(=O)(=O)Nc1ccc([N+](=O)[O-])cc1OC1CCCCC1 [NS-398]
870 | CS(=O)(=O)Nc1ccc([N+](=O)[O-])cc1OC1CCCC1
16700 | CC(=O)Nc1ccc(N(C)S(C)(=O)=O)c(OCc2ccccc2)c1
690 | CN(c1ccc(NC(=O)c2ccc(Cl)c([N+](=O)[O-])c2)cc1OCc1ccccc1)S(C)(=O)=O
120 | CN(c1ccc(NC(=O)c2ccc(-c3ccccc3)cc2)cc1OCc1ccccc1)S(C)(=O)=O
> 25000 | O=C(Nc1ccc([N+](=O)[O-])cc1OCc1ccccc1)c1ccc(Cl)c([N+](=O)[O-])c1

Second part, the compound before the results:

SMILES | IC50 [nM]
CN(c1ccc(NC(=O)c2ccc3ccccc3c2)cc1OCc1ccccc1)S(C)(=O)=O | 1070
O=C(Nc1ccc([N+](=O)[O-])cc1OCc1ccccc1)c1cccc([N+](=O)[O-])c1 | > 25000
CCC(CC)Oc1cc([N+](=O)[O-])ccc1NS(C)(=O)=O | 300
CC(C)Oc1cc([N+](=O)[O-])ccc1NS(C)(=O)=O | 5870
O=[N+]([O-])c1ccc(S(=O)(=O)Nc2ccc([N+](=O)[O-])cc2OCc2ccccc2)cc1 | 2170
COc1ccc(COc2cc([N+](=O)[O-])ccc2NS(C)(=O)=O)cc1 | 7820
CN(c1ccc(NC(=O)c2ccccc2)cc1OCc1ccccc1)S(C)(=O)=O | 1770
O=C(Nc1ccc([N+](=O)[O-])cc1OCc1ccccc1)C1CCCCC1 | > 25000
CC(=O)Nc1ccc([N+](=O)[O-])cc1OCc1ccccc1 | 1180
N#Cc1ccc(C(=O)Nc2ccc([N+](=O)[O-])cc2OCc2ccccc2)cc1 | > 25000
CN(c1ccc([N+](=O)[O-])cc1OCCc1ccccc1)S(C)(=O)=O | 520
CCC(CC)Oc1cc([N+](=O)[O-])ccc1N(C)S(C)(=O)=O | 230
O=C(Nc1ccc([N+](=O)[O-])cc1OCc1ccccc1)c1ccccc1 | > 25000
CN(c1ccc([N+](=O)[O-])cc1OCc1cccc2ccccc12)S(C)(=O)=O | 1170
Cc1ccc(S(=O)(=O)Nc2ccc([N+](=O)[O-])cc2OCc2ccccc2)cc1 | 17400
Cc1ccc(C)c(COc2cc([N+](=O)[O-])ccc2NS(C)(=O)=O)c1 | 370
CS(=O)(=O)Nc1ccc([N+](=O)[O-])cc1OCc1ccccc1-c1ccccc1 | 260
CCCCCCCCCOc1cc([N+](=O)[O-])ccc1N(C)S(C)(=O)=O | 3960
CCCOc1cc([N+](=O)[O-])ccc1N(C)S(C)(=O)=O | 760

SMILES | IC50 [nM]
CN(c1ccc(NC(=O)c2ccc(Cl)c(Cl)c2)cc1OCc1ccccc1)S(C)(=O)=O | 690
CCCCCCOc1cc([N+](=O)[O-])ccc1N(C)S(C)(=O)=O | 4490
CN(c1ccc([N+](=O)[O-])cc1OC1CCCC1)S(C)(=O)=O | 440
CN(c1ccc(NC(=O)c2ccc(C#N)cc2)cc1OCc1ccccc1)S(C)(=O)=O | 440
CN(c1ccc([N+](=O)[O-])cc1OCc1ccc([N+](=O)[O-])cc1)S(C)(=O)=O | 490
CS(=O)(=O)Nc1ccc([N+](=O)[O-])cc1OCc1ccc([N+](=O)[O-])cc1 | 400
CS(=O)(=O)Nc1ccc([N+](=O)[O-])cc1OCc1cccc2ccccc12 | 5740
O=C(Nc1ccc([N+](=O)[O-])cc1OCc1ccccc1)c1ccc2ccccc2c1 | > 25000
O=C(Nc1ccc([N+](=O)[O-])cc1OCc1ccccc1)c1ccc(Cl)c(Cl)c1 | > 25000
COc1ccc(COc2cc([N+](=O)[O-])ccc2N(C)S(C)(=O)=O)cc1 | 470
CN(c1ccc([N+](=O)[O-])cc1OCc1ccc(-c2ccccc2)cc1)S(C)(=O)=O | 650
O=C(Nc1ccc([N+](=O)[O-])cc1OCc1ccccc1)c1ccc([N+](=O)[O-])cc1 | > 25000
CCCOc1cc([N+](=O)[O-])ccc1NS(C)(=O)=O | 2510
CN(c1ccc([N+](=O)[O-])cc1OCc1ccc(Br)cc1)S(C)(=O)=O | 330
CS(=O)(=O)Nc1ccc([N+](=O)[O-])cc1OCC1CCCCC1 | 1210
O=C(Nc1ccc([N+](=O)[O-])cc1OCc1ccccc1)c1ccc(-c2ccccc2)cc1 | > 25000
CC(C)Oc1cc([N+](=O)[O-])ccc1N(C)S(C)(=O)=O | 2810
CN(c1ccc([N+](=O)[O-])cc1OCc1ccccc1-c1ccccc1)S(C)(=O)=O | 330
CN(c1ccc([N+](=O)[O-])cc1OCc1ccc(Cl)cc1)S(C)(=O)=O | 2400

Test system: SK-BR-3
Test: Cytotoxicity against human SKBR3 cells by diphenylamine DNA assay
Type: functional, cell-based
Details: not given

SMILES | Activity
Cc1ccc(C)c(COc2cc([N+](=O)[O-])ccc2N(C)S(C)(=O)=O)c1 | Active
CC(C)c1ccc(COc2cc([N+](=O)[O-])ccc2N(C)S(C)(=O)=O)cc1 | Active
